In the library only some 3.6% were active in any assay of this set; here they are far more common.
UCH37 inh: inhibitors of human deubiquitinating enzyme UCH37; purified proteasome/UCH37, Ub-AMC cleavage fluorescence; AID 588478; Q9Y5K5; inhibition, % (test concentration not listed); 330,000 tested, 0.33% active;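 active means mean inhibition over replicate wells above about 20%, limit read from the data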
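Schedule: 30 min plus 25 min, room temperature / Material: human UCH37 within purified proteasomes / Technique: AMC fluorescence intensity at 355/460 nm / Buffer or medium: pH 7.4 Tris-HCl (50 mM) with ovalbumin, ATP-MgCl2, DTT / Controls: wells without proteasome as full block, compound-free enzyme plus substrate as uninhibited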
ATG4B inhibitor: ATG4B (human) cysteine protease inhibition; ATG4B cleavage of LC3-PLA2, NBD-HPC fluorescence, 1 h; inhibition, % at 8.33 µM; 340,000 tested, 0.51% active; AID 504462; in the data active means inhibition above about 40%
NR3A LBD binder: NR3A (human) ligand-binding domain modulation; NR3A LBD differential scanning fluorimetry, Tm shift; 0% = protein alone, 100% = glycine-bound protein; Tm shift relative to glycine control, % at 25 µM; 340,000 tested, 2.5% active;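 active means melting temperature shift of at least 10% of the positive control shift, at one fixed dose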
NadD inh: blocks S. aureus nicotinate mononucleotide adenylyltransferase. purified NadD enzyme, colorimetric absorbance read-out. inhibition, % at 20 µM. 360,000 tested, 0.78% active. AID 602399; in the data active means inhibition above about 26%
SENP1 FRET inh: inhibitors of human SENP1 SUMO protease catalytic domain; Q9P0U3; recombinant SENP1 catalytic domain, CyPet-SUMO1-YPet FRET cleavage; inhibition, % at 10 µM; 360,000 tested, 0.21% active; AID 624204;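 active means inhibition at least 30% at 10 µM, raw YFP signal under a set limit, fluorescence ratio 0.5 to 1.5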
Target sequence (Q9P0U3 419-644 limits assumed): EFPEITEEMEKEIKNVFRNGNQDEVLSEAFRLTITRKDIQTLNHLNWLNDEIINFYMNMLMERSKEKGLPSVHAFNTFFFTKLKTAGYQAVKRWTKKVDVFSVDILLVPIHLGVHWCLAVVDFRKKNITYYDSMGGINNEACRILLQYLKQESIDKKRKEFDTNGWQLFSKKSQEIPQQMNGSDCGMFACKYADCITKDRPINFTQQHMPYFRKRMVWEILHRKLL
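Test system: human SENP1 catalytic domain; medium: Tris pH 8 buffer plus EDTA, NaCl, BME, BSA, NP40, catalase; incubation: 50 min reaction at room temperature; technique: FRET, CFP and YFP emission; controls: no-enzyme low control and enzyme-plus-DMSO high control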
PLA2 ctr: PLA2 (human) inhibition in ATG4B counter-screen; shares compounds with ATG4B inhibitor; AID 588402; 1,600 tested, 66% active; inhibition, % at 8.33 µM; purified PLA2, NBD-C6-HPC fluorescence, 45 min; in the data active means inhibition above about 50%
Target sequence (P04054 whole entry, looked up): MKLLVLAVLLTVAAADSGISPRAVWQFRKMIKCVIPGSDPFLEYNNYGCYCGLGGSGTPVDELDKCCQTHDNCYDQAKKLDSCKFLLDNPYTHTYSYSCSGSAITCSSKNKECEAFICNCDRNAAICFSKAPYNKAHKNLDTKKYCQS
Hits are given with their value; - = inactive; . = no result shown.

SMILES	UCH37 inh	ATG4B inhibitor	NR3A LBD binder	NadD inh	SENP1 FRET inh	PLA2 ctr
C=CCN1C(c2cccc(C(F)(F)F)c2)=CS/C1=C(/C#N)c1nnc(N2CCOCC2)n1-c1ccccc1	-	50	-	-	-	55
CCC1=Nc2cc(C(=O)N3CCCCC3)ccc2Sc2ccc(C)cc21	-	52	-	-	-	57
O=C(COc1ccc(Cl)cc1)NCCNc1ccc([N+](=O)[O-])cc1	-	-	-	-	-	.
O=C(O)c1ccccc1NC(c1ccccc1)c1ccc(Cl)cc1 (configuration not stated)	.	85.0	-	-	-	86.9
O=C(NC1CCN(Cc2ccccc2)CC1)c1ccccc1OCc1ccccc1	-	56	-	-	-	62
CCn1c(=S)sc2c(=O)n(CC(=O)Nc3ccccc3)c(C)nc21	-	-	-	-	-	.
O=C(NCc1ccc(F)cc1)c1ccccc1OCc1ccccc1	-	47	-	-	-	52
CCCOC(=O)c1cc(-c2ccc(/C=C3/C(=O)N(C)C(=O)C(C#N)=C3C)o2)ccc1Cl	-	-	-	-	-	.
Clc1ccc(C=NNC2=Nc3cccc4cccc2c34)cc1	-	.	.	.	.	.
O=C1C2C(C(=O)N1N=Cc1ccco1)C1C=CC2C12CC2 (configuration not stated)	-	.	.	.	.	.
COc1ccc([C@@H]2CC(=O)c3c(O)cc(O)cc3O2)cc1O	-	-	-	-	-	.
CC(C)(C)c1nnc(NS(=O)(=O)c2cc(Cl)ccc2Cl)s1	-	-	-	-	-	.
O=C1/C(=C\c2cccc(O)c2O)SC(=S)N1Cc1ccccc1	.	74	38	-	-	89
CSc1ccccc1OCc1cc(C(=O)N2CCc3sccc3C2)no1	-	72.1	-	-	-	78.5
CCC1=NN(C(=O)c2ccc(Br)cc2)C(O)(c2ccccc2)C1 (configuration not stated)	-	-	-	-	-	.
O=C(Nc1cccc(Cl)c1)Nc1ccon1	-	-	-	-	-	.
Cc1ccc(OCc2cc(C(=O)NCc3cc(F)ccc3C)no2)cn1	-	50	-	-	-	54
Cc1ccccc1CN(CC(=O)Nc1cccc([N+](=O)[O-])c1)S(=O)(=O)c1ccc(Cl)cc1	-	64.2	-	-	-	76.8
CC(C)c1ccc(NC2CCCN(C(=O)c3cccs3)C2)cc1 (configuration not stated)	-	76	-	-	-	73
O=C(NN=Cc1ccccc1F)c1csc2c1CCCC2	-	.	.	.	.	.
COc1ccc(-c2csc(NC(=O)c3ccccc3Br)c2C(=O)O)cc1	-	-	-	-	-	.
CCOC(=O)c1ccc(-c2ccc(C=NNC(=O)Cc3nnc(N)s3)o2)cc1	-	.	.	.	.	.
CCCn1nc([N+](=O)[O-])c(C(C#N)c2nc3ccccc3s2)c(Cl)c1=O (configuration not stated)	-	83.8	-	-	-	85.3
Cc1ccc(N=CC2=C(O)CC(c3ccccc3Cl)CC2=O)cc1 (configuration not stated)	-	-	-	-	-	.
S=C(NCc1cccs1)Nc1cccc(Cl)c1Cl	-	51.5	-	-	-	52.5
SMILES	UCH37 inh	ATG4B inhibitor	NR3A LBD binder	NadD inh	SENP1 FRET inh	PLA2 ctr
CNC(=S)NN=C(C)c1ccc(N2CCOCC2)cc1	-	.	.	.	.	.
C#CCOCCOCCOCCNc1nc(N2CCN(C(=O)CCCCCCCCCCNC(=O)[C@H](CCCCN)n3cc(C[C@@H](C)CC)nn3)CC2)nc(N2CCN(C(=O)CCCCCCCCCCNC(=O)[C@H](CCCCN)n3cc(C[C@@H](C)CC)nn3)CC2)n1	.	80	19	48	-	78
O=C(CC(=O)NC1CCCCC1)NN=Cc1ccccc1F	-	.	.	.	.	.
CCOC(=O)Cc1cc(=O)[nH]c(N=C(N)Nc2ccc(C)cc2C)n1	-	.	.	.	.	.
O=C(COc1ccccc1[N+](=O)[O-])Nc1ccccc1N1CCCC1	-	49.7	15.7	-	-	57.6
O=C(O)c1cccc(-c2ccc(C=NNC(=O)C3COc4ccccc4O3)o2)c1 (configuration not stated)	-	.	.	.	.	.
Cc1cccc(CNc2ncnc3ccc(-c4ccccc4Cl)cc23)c1	-	51.1	-	-	-	52.0
CC1CN(C)C(C)CC1=NOc1ccc([N+](=O)[O-])cc1 (configuration not stated)	-	.	.	.	.	.
O=C(ON=CC1=C(Cl)c2ccccc2CC1)c1ccc(F)cc1	-	.	.	.	.	.
O=C(NCc1nnc2c3ccccc3c(-c3ccccc3)nn12)c1ccc(Cl)cc1	-	42.1	-	-	-	58.1
O=C(O)c1cc2c(cc1NC(=O)c1ccccc1C(F)(F)F)OCCCO2	-	62.9	-	-	-	63.3
COc1ccc2cc(C=NNC(=O)c3ccc(CN(c4ccc(C)c(C)c4)S(C)(=O)=O)cc3)c(Cl)nc2c1	-	.	.	.	.	.
Cc1nc(N2CCN(C(=O)c3ccco3)CC2)c2c3c(sc2n1)CCCC3	-	68.3	-	-	-	66.9
Cc1cc(Nc2ccc(Cl)cc2)n(-c2cccc(Cl)c2)n1	-	41.4	-	-	-	63.4
Cc1ccc(S(=O)(=O)C2C(=O)N(C)C3(C)CC2c2ccccc2O3)cc1C (configuration not stated)	-	79	-	-	-	85
CCc1nc(SCC(=O)N2CCN(C(=O)c3ccco3)CC2)c2c3c(sc2n1)CCCC3	-	43.7	-	-	-	64.2
O=C1/C(=C\c2cc([N+](=O)[O-])ccc2O)SC(=S)N1Cc1ccc(Cl)cc1	-	52	-	-	-	51
O=S(=O)(Nc1nc(-c2sccc2Cl)cs1)c1cc(Cl)ccc1Cl	-	87.9	13.7	-	-	76.7
CCCCCOCC1CC(CC(C)=NNc2nc(-c3ccccc3)cs2)C(=O)O1 (configuration not stated)	-	.	.	.	.	.
O=C(Nc1cccc(Cl)c1N1CCCC1)c1ccco1	-	63	-	-	-	68
CC1=NN(c2ccc(C(=O)O)cc2)C(=O)/C1=C\c1ccc(OC(=O)c2cccs2)cc1	-	85	14	-	-	70
COc1ccc(C(=O)N2CCN(c3nc(C4CC4)nc4sc(C)c(C)c34)CC2)cc1	-	-	-	-	-	.
COc1ccc(-c2csc(NC(=O)c3ccc(C(C)(C)C)cc3)c2C(=O)O)cc1	-	47	-	.	.	53
O=C(c1ccc2c(=O)n(C3CCCC3)c(=S)[nH]c2c1)N1CCc2ccccc21	-	54.0	-	-	-	76.8
O=C1C(NS(=O)(=O)c2cccs2)=C(N2CCN(c3cccc(Cl)c3)CC2)C(=O)c2ccccc21	-	45.9	-	30.3	-	65.0
CCS(=O)(=O)c1ccc(N=Nc2ccc(O)c3ncccc23)c(OC)c1	-	-	-	-	-	.
Cc1ccc(S(=O)(=O)N=C(c2ccccc2)N(C)C)c(C)c1	-	.	.	.	.	.
